{"source": "paper PMC7220363", "about": "(Drug Design, Development and Therapy, 2020)", "key": {"mTOR enzyme": {"target": "mTOR enzyme (Homo sapiens, UniProt P42345)", "test": "mTOR enzyme assay", "type": "biochemical", "settings": "for Selectivity: PI3Kα IC50 relative to mTOR IC50 (table column); for inhibitory activity against mTOR (in words): derivatives with a para-substituent group on R3"}, "PI3Kα (p110α/p85α)": {"target": "PI3Kα (p110α/p85α) (Homo sapiens, UniProt P42336)", "sequence (P42336 whole entry)": "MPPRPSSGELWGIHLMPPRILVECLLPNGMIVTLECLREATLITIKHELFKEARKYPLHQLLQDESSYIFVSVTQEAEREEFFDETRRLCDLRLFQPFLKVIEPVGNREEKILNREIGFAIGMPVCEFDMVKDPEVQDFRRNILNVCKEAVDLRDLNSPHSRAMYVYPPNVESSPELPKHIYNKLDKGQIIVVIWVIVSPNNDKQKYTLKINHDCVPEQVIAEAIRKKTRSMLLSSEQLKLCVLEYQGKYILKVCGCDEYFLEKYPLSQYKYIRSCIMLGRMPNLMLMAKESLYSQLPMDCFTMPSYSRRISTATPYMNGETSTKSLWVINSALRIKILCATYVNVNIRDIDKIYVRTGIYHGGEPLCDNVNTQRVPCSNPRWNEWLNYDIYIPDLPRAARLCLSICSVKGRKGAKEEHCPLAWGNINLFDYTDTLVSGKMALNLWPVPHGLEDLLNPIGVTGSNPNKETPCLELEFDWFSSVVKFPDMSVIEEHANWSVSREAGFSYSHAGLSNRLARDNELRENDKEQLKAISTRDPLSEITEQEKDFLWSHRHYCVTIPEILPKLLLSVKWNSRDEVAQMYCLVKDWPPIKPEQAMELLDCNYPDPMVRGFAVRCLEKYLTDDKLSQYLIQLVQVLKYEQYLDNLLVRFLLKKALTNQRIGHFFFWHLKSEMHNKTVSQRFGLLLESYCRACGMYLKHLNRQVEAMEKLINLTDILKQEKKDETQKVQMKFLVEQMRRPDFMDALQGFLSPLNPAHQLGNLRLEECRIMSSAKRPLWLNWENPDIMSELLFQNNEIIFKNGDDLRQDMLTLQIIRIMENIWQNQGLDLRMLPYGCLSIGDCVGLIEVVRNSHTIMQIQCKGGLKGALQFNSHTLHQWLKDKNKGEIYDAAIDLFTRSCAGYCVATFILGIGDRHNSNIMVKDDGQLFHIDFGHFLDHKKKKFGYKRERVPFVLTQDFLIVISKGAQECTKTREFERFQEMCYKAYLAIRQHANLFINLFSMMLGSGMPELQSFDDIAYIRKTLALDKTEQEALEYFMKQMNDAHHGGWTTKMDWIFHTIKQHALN", "sequence (P27986 whole entry partner)": "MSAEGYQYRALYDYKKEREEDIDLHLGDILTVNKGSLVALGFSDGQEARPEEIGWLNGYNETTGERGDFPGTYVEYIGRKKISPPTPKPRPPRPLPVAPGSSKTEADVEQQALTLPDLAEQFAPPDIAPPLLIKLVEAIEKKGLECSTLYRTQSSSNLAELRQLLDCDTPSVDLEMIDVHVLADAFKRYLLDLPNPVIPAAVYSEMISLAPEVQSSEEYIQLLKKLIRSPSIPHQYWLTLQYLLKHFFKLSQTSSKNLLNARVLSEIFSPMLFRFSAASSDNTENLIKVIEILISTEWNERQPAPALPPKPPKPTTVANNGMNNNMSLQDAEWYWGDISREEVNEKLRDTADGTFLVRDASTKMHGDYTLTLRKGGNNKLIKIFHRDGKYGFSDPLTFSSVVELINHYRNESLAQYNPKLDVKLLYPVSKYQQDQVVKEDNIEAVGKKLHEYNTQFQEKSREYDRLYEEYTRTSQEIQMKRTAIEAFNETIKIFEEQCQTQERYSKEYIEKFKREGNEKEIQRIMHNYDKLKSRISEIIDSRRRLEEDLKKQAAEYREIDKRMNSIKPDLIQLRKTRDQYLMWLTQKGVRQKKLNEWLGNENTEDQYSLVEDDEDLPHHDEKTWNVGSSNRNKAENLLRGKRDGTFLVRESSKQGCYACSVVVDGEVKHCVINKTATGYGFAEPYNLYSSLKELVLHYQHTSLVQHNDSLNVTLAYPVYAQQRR", "test": "PI3Kα enzyme assay", "type": "biochemical", "how_it_was_run": "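Purchased recombinant PI3K enzyme (α, β, δ as p110/p85α; γ as p120γ) was mixed with the PIP2:3PS lipid substrate, and the reaction was started with ATP from a 250 µM solution. Luminescence was read by ADP-Glo. Inhibition was normalised to DMSO and no-enzyme controls, with IC50 averaged over two runs.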"}}}
{"smiles": "COCCCSc1nc2n(n1)C(c1cccc(OC)c1)C(C(=O)Nc1cccnc1)=C(C)N2", "note": "(stereo not shown) [1a, 7-(3-Methoxyphenyl)-2-((3-Methoxypropyl)Thio)-5-Methyl-N-(Pyridin-3-yl)-4,7-Dihydro-[1,2,4]Triazolo[1,5-a]Pyrimidine-6-Carboxamide]", "values": [{"measurement": "IC50", "setting": "mTOR enzyme", "value": 167, "unit": "nM"}, {"measurement": "Selectivity", "setting": "mTOR enzyme", "value": 9}, {"measurement": "inhibition at 10 µM", "setting": "mTOR enzyme; read-out: mTOR enzyme inhibition rate", "value": 91.8, "unit": "%"}, {"measurement": "IC50", "setting": "PI3Kα (p110α/p85α)", "value": 1580, "unit": "nM"}]}
{"smiles": "COc1cccc(C2C(C(=O)Nc3cccnc3)=C(C)Nc3nc(SCCC4OCCO4)nn32)c1", "note": "(stereo not shown) [1b, 2-((2-(1,3-Dioxolan-2-yl)Ethyl)Thio)-7-(3-Methoxyphenyl)-5-Methyl-N-(Pyridin-3-yl)-4,7-Dihydro-[1,2,4]Triazolo[1,5-a]Pyrimidine-6-Carboxamide]", "values": [{"measurement": "IC50", "setting": "mTOR enzyme", "value": 50, "unit": "nM"}, {"measurement": "Selectivity", "setting": "mTOR enzyme", "value": 16}, {"measurement": "IC50", "setting": "PI3Kα (p110α/p85α)", "value": 793, "unit": "nM"}]}
{"smiles": "COC(=O)CCSc1nc2n(n1)C(c1cccc(OC)c1)C(C(=O)Nc1cccc(F)c1)=C(C)N2", "note": "(stereo not shown) [2b, Methyl 3-((6-((3-Fluorophenyl)Carbamoyl)-7-(3-Methoxyphenyl)-5-Methyl-4,7-Dihydro-[1,2,4]Triazolo[1,5-a]Pyrimidin-2-yl)Thio)Propanoate]", "values": [{"measurement": "IC50", "setting": "mTOR enzyme", "value": 124, "unit": "nM"}, {"measurement": "Selectivity", "setting": "mTOR enzyme", "value": 4}, {"measurement": "IC50", "setting": "PI3Kα (p110α/p85α)", "value": 437, "unit": "nM"}]}
{"smiles": "COC(=O)CCSc1nc2n(n1)C(c1cccc(OC)c1)C(C(=O)Nc1ccc(OC)cc1)=C(C)N2", "note": "(stereo not shown) [2c, Methyl 3-((7-(3-Methoxyphenyl)-6-((4-Methoxyphenyl)Carbamoyl)-5-Methyl-4,7-Dihydro-[1,2,4]Triazolo[1,5-a]Pyrimidin-2-yl)Thio)Propanoate]", "values": [{"measurement": "IC50", "setting": "mTOR enzyme", "value": 139, "unit": "nM"}, {"measurement": "Selectivity", "setting": "mTOR enzyme", "value": 8}, {"measurement": "IC50", "setting": "PI3Kα (p110α/p85α)", "value": 1050, "unit": "nM"}]}
{"smiles": "COC(=O)CCSc1nc2n(n1)C(c1cccc(OC)c1)C(C(=O)Nc1cccc(C(C)=O)c1)=C(C)N2", "note": "(stereo not shown) [2d, Methyl 3-((6-((3-Acetylphenyl)Carbamoyl)-7-(3-Methoxyphenyl)-5-Methyl-4,7-Dihydro-[1,2,4]Triazolo[1,5-a]Pyrimidin-2-yl)Thio)Propanoate]", "values": [{"measurement": "IC50", "setting": "mTOR enzyme", "value": 23, "unit": "nM"}, {"measurement": "Selectivity", "setting": "mTOR enzyme", "value": 10}, {"measurement": "IC50", "setting": "PI3Kα (p110α/p85α)", "value": 228, "unit": "nM"}]}
{"smiles": "COC(=O)CCSc1nc2n(n1)C(c1cccc(OC)c1)C(C(=O)Nc1ccc(C(C)=O)cc1)=C(C)N2", "note": "(stereo not shown) [2e, Methyl 3-((6-((4-Acetylphenyl)Carbamoyl)-7-(3-Methoxyphenyl)-5-Methyl-4,7-Dihydro-[1,2,4]Triazolo[1,5-a]Pyrimidin-2-yl)Thio)Propanoate]", "values": [{"measurement": "IC50", "setting": "mTOR enzyme", "value": 72, "unit": "nM"}, {"measurement": "Selectivity", "setting": "mTOR enzyme", "value": 4}, {"measurement": "IC50", "setting": "PI3Kα (p110α/p85α)", "value": 254, "unit": "nM"}]}
{"smiles": "COc1cccc(C2C(C(=O)Nc3cncc(C)c3)=C(C)Nc3nc(SCCC4OCCO4)nn32)c1", "note": "(stereo not shown) [2f, 2-((2-(1,3-Dioxolan-2-yl)Ethyl)Thio)-7-(3-Methoxyphenyl)-5-Methyl-N-(5-Methylpyridin-3-yl)-4,7-Dihydro-[1,2,4]Triazolo[1,5-a]Pyrimidine-6-Carboxamide]", "values": [{"measurement": "IC50", "setting": "mTOR enzyme", "value": 28, "unit": "nM"}, {"measurement": "Selectivity", "setting": "mTOR enzyme", "value": 7}, {"measurement": "IC50", "setting": "PI3Kα (p110α/p85α)", "value": 193, "unit": "nM"}]}
{"smiles": "COc1cccc(C2C(C(=O)Nc3cccc(F)c3)=C(C)Nc3nc(SCCC4OCCO4)nn32)c1", "note": "(stereo not shown) [2g, 2-((2-(1,3-Dioxolan-2-yl)Ethyl)Thio)-N-(3-Fluorophenyl)-7-(3-Methoxyphenyl)-5-Methyl-4,7-Dihydro-[1,2,4]Triazolo[1,5-a]Pyrimidine-6-Carboxamide]", "values": [{"measurement": "IC50", "setting": "mTOR enzyme", "value": 313, "unit": "nM"}, {"measurement": "Selectivity", "setting": "mTOR enzyme", "value": 3}, {"measurement": "IC50", "setting": "PI3Kα (p110α/p85α)", "value": 844, "unit": "nM"}]}
{"smiles": "COc1ccc(NC(=O)C2=C(C)Nc3nc(SCCC4OCCO4)nn3C2c2cccc(OC)c2)cc1", "note": "(stereo not shown) [2h, 2-((2-(1,3-Dioxolan-2-yl)Ethyl)Thio)-7-(3-Methoxyphenyl)-N-(4-Methoxyphenyl)-5-Methyl-4,7-Dihydro-[1,2,4]Triazolo[1,5-a]Pyrimidine-6-Carboxamide]", "values": [{"measurement": "IC50", "setting": "mTOR enzyme", "value": 359, "unit": "nM"}, {"measurement": "Selectivity", "setting": "mTOR enzyme", "value": 9}, {"measurement": "IC50", "setting": "PI3Kα (p110α/p85α)", "value": 3200, "unit": "nM"}]}
{"smiles": "COc1cccc(C2C(C(=O)Nc3cccc(C(C)=O)c3)=C(C)Nc3nc(SCCC4OCCO4)nn32)c1", "note": "(stereo not shown) [2i, 2-((2-(1,3-Dioxolan-2-yl)Ethyl)Thio)-N-(3-Acetylphenyl)-7-(3-Methoxyphenyl)-5-Methyl-4,7-Dihydro-[1,2,4]Triazolo[1,5-a]Pyrimidine-6-Carboxamide]", "values": [{"measurement": "IC50", "setting": "mTOR enzyme", "value": 92, "unit": "nM"}, {"measurement": "Selectivity", "setting": "mTOR enzyme", "value": 29}, {"measurement": "IC50", "setting": "PI3Kα (p110α/p85α)", "value": 2680, "unit": "nM"}]}
{"smiles": "COc1cccc(C2C(C(=O)Nc3ccc(C(C)=O)cc3)=C(C)Nc3nc(SCCC4OCCO4)nn32)c1", "note": "(stereo not shown) [2j, 2-((2-(1,3-Dioxolan-2-yl)Ethyl)Thio)-N-(4-Acetylphenyl)-7-(3-Methoxyphenyl)-5-Methyl-4,7-Dihydro-[1,2,4]Triazolo[1,5-a]Pyrimidine-6-Carboxamide]", "values": [{"measurement": "IC50", "setting": "mTOR enzyme", "value": 184, "unit": "nM"}, {"measurement": "Selectivity", "setting": "mTOR enzyme", "value": 5}, {"measurement": "IC50", "setting": "PI3Kα (p110α/p85α)", "value": 952, "unit": "nM"}]}
{"smiles": "COC(=O)CCSc1nc2n(n1)C(c1cccc(O)c1)C(C(=O)Nc1cncc(C)c1)=C(C)N2", "note": "(stereo not shown) [3a, Methyl 3-((7-(3-Hydroxyphenyl)-5-Methyl-6-((5-Methylpyridin-3-yl) Carbamoyl)-4,7-Dihydro-[1,2,4] Triazolo[1,5-a]Pyrimidin-2-yl)Thio)Propanoate]", "values": [{"measurement": "IC50", "setting": "mTOR enzyme", "value": 260, "unit": "nM"}, {"measurement": "Selectivity", "setting": "mTOR enzyme", "value": 14}, {"measurement": "IC50", "setting": "PI3Kα (p110α/p85α)", "value": 3560, "unit": "nM"}]}
{"smiles": "COC(=O)CCSc1nc2n(n1)C(c1ccc(O)cc1)C(C(=O)Nc1cncc(C)c1)=C(C)N2", "note": "(stereo not shown) [3b, Methyl 3-((7-(4-Hydroxyphenyl)-5-Methyl-6-((5-Methylpyridin-3-yl) Carbamoyl)-4,7-Dihydro-[1,2,4]Triazolo[1,5-a]Pyrimidin-2-yl)Thio)Propanoate]", "values": [{"measurement": "IC50", "setting": "mTOR enzyme", "value": 2210, "unit": "nM"}, {"measurement": "Selectivity", "setting": "mTOR enzyme", "value": ">5"}, {"measurement": "inhibitory activity against mTOR (in words)", "setting": "mTOR enzyme", "value": "low inhibitory activity against mTOR"}, {"measurement": "IC50", "setting": "PI3Kα (p110α/p85α)", "value": "> 10000", "unit": "nM"}]}
{"smiles": "COC(=O)CCSc1nc2n(n1)C(c1ccccc1)C(C(=O)Nc1cncc(C)c1)=C(C)N2", "note": "(stereo not shown) [3c, Methyl 3-((5-Methyl-6-((5-Methylpyridin-3-yl)carbamoyl)-7-Phenyl-4,7- Dihydro-[1,2,4]Triazolo[1,5-a]Pyrimidin-2-yl)Thio)Propanoate]", "values": [{"measurement": "IC50", "setting": "mTOR enzyme", "value": 246, "unit": "nM"}, {"measurement": "Selectivity", "setting": "mTOR enzyme", "value": 3}, {"measurement": "IC50", "setting": "PI3Kα (p110α/p85α)", "value": 703, "unit": "nM"}]}
{"smiles": "COC(=O)CCSc1nc2n(n1)C(c1ccc(C)cc1)C(C(=O)Nc1cncc(C)c1)=C(C)N2", "note": "(stereo not shown) [3d, Methyl 3-((5-Methyl-6-((5-Methylpyridin-3-yl)Carbamoyl)-7-(p-Tolyl)-4,7 -Dihydro-[1,2,4]Triazolo[1,5-a]Pyrimidin-2-yl)Thio)Propanoate]", "values": [{"measurement": "IC50", "setting": "mTOR enzyme", "value": 932, "unit": "nM"}, {"measurement": "Selectivity", "setting": "mTOR enzyme", "value": 8}, {"measurement": "inhibitory activity against mTOR (in words)", "setting": "mTOR enzyme", "value": "low inhibitory activity against mTOR"}, {"measurement": "IC50", "setting": "PI3Kα (p110α/p85α)", "value": 7360, "unit": "nM"}]}
{"smiles": "COC(=O)CCSc1nc2n(n1)C(c1ccccc1C)C(C(=O)Nc1cncc(C)c1)=C(C)N2", "note": "(stereo not shown) [3e, Methyl 3-((5-Methyl-6-((5-Methylpyridin-3-yl)Carbamoyl)-7-(o-Tolyl)-4,7-Dihydro-[1,2,4]Triazolo[1,5-a]pyrimidin-2-yl)Thio)Propanoate]", "values": [{"measurement": "IC50", "setting": "mTOR enzyme", "value": 479, "unit": "nM"}, {"measurement": "Selectivity", "setting": "mTOR enzyme", "value": 6}, {"measurement": "IC50", "setting": "PI3Kα (p110α/p85α)", "value": 2770, "unit": "nM"}]}
{"smiles": "COC(=O)CCSc1nc2n(n1)C(c1cc(C)cc(C)c1)C(C(=O)Nc1cncc(C)c1)=C(C)N2", "note": "(stereo not shown) [3f, Methyl 3-((7-(3,5-Dimethylphenyl)-5-Methyl-6-((5-Methylpyridin-3-yl) Carbamoyl)-4,7-Dihydro-[1,2,4]Triazolo[1,5-a]Pyrimidin-2-yl)Thio)Propanoate]", "values": [{"measurement": "IC50", "setting": "mTOR enzyme", "value": 529, "unit": "nM"}, {"measurement": "Selectivity", "setting": "mTOR enzyme", "value": 0.8}, {"measurement": "IC50", "setting": "PI3Kα (p110α/p85α)", "value": 433, "unit": "nM"}]}
{"smiles": "COC(=O)CCSc1nc2n(n1)C(c1ccc(F)cc1)C(C(=O)Nc1cncc(C)c1)=C(C)N2", "note": "(stereo not shown) [3g, Methyl 3-((7-(4-Fluorophenyl)-5-Methyl-6-((5-Methylpyridin-3-yl)carbamoyl)-4,7-Dihydro-[1,2,4] Triazolo[1,5-a]Pyrimidin-2-yl)Thio)Propanoate]", "values": [{"measurement": "IC50", "setting": "mTOR enzyme", "value": 1770, "unit": "nM"}, {"measurement": "Selectivity", "setting": "mTOR enzyme", "value": ">6"}, {"measurement": "inhibitory activity against mTOR (in words)", "setting": "mTOR enzyme", "value": "low inhibitory activity against mTOR"}, {"measurement": "IC50", "setting": "PI3Kα (p110α/p85α)", "value": "> 10000", "unit": "nM"}]}
{"smiles": "COC(=O)CCSc1nc2n(n1)C(c1cccc(F)c1)C(C(=O)Nc1cncc(C)c1)=C(C)N2", "note": "(stereo not shown) [3h, Methyl 3-((7-(3-Fluorophenyl)-5-Methyl-6-((5-Methylpyridin-3-yl)Carbamoyl)-4,7-Dihydro-[1,2,4] Triazolo[1,5-a]Pyrimidin-2-yl)Thio)Propanoate]", "values": [{"measurement": "IC50", "setting": "mTOR enzyme", "value": 326, "unit": "nM"}, {"measurement": "Selectivity", "setting": "mTOR enzyme", "value": 2}, {"measurement": "IC50", "setting": "PI3Kα (p110α/p85α)", "value": 738, "unit": "nM"}]}
